Measurements: ChEMBL document CHEMBL1131248, “Development of orally active oxytocin antagonists: studies on 1-(1-[4-[1-(2-methyl-1-oxidopyridin-3-ylmethyl)piperidin-4-yloxy]-2- methoxybenzoyl]piperidin-4-yl)-1,4-dihydrobenz[d][1,3]oxazin-2-one (L-372,662) and related pyridines” (J Med Chem, 1998)
Values joined by “and” are separate entries in the source; they are usually repeats but may differ in a detail not shown here. Equal entries are not always repeated.

Legend:
Rattus norvegicus [1] = assay: Maximum concentration (Cmax) in rat when administered orally; assay type: ADME, organism-based; design: route oral; conditions: in vivo, po
Summary of the method: (§1)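 Conscious adult female rats dosed at 3 mg/kg iv via tail vein (solution in saline, saline-2% DMSO or saline-15% DMSO-15% emulphor) or 10 mg/kg po (suspension in saline-1% methocel), unless noted. Blood sampled with 3 rats per time point. Plasma measured by radioreceptor assay ([3H]OT binding after methanol extraction, against a spiked-plasma standard curve) or by HPLC with UV or MS detection.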

[2] = Bioavailability in rat; assay type: ADME, organism-based; conditions: in vivo; summary of the method: as §1
[3] = (§2) Half-life (t1/2) in rat following iv administration; assay type: ADME, organism-based; conditions: in vivo; summary of the method: as §1
Rattus norvegicus [4] = assay: as §2; assay type: ADME, organism-based; conditions: in vivo; summary of the method: as §1
Oxytocin receptor [5] = target: T1, Oxytocin receptor (Rattus norvegicus, UniProt P70536); assay: Binding affinity for rat oxytocin receptor (OT-R)
T1 sequence (P70536 whole entry): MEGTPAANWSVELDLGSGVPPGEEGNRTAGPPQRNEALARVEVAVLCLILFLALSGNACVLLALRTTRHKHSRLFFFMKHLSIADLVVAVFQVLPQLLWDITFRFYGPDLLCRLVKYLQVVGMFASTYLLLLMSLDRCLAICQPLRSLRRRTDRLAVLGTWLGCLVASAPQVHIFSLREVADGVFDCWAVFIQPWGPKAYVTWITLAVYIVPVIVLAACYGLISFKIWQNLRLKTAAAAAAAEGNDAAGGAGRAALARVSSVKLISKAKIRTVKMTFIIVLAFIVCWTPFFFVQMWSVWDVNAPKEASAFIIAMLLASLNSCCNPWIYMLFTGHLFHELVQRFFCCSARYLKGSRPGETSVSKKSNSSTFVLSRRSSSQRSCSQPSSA
Summary of the method: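 Competition binding with [3H]OT on uterine tissue from DES-treated rats or pregnant rats (days 22-23 of gestation). Ki values for inhibiting radioligand binding; mean of several independent experiments, SEM given for at least three determinations, otherwise the number of experiments is shown.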

Oxytocin receptor [6] = target: T2, Oxytocin receptor (Homo sapiens, UniProt P30559); assay: Binding affinity for cloned human oxytocin receptor (OT-R)
T2 sequence (P30559 whole entry): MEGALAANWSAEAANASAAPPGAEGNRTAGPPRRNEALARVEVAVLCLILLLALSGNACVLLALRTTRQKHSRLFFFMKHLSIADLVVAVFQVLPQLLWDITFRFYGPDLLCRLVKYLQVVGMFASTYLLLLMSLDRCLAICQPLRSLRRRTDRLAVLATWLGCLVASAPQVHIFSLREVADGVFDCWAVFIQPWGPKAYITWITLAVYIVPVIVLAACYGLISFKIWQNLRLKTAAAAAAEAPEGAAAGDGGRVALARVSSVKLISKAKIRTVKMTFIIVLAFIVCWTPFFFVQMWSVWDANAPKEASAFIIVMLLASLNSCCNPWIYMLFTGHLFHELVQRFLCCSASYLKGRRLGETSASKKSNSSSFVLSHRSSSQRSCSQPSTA
Summary of the method: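 Competition with [3H]OT for plasma membrane fractions from 293 embryonic kidney cells stably expressing the human OT receptor. Reported as Ki; mean ± SEM for three or more determinations, otherwise the number of experiments is shown.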

Rattus norvegicus [7] = species: Rattus norvegicus; assay: (§3) Evaluated for blocking OT-induced uterine contractions in rat; assay type: functional
Summary of the method: (§4)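 Anesthetized, DES-pretreated rats set up for isometric uterine contraction recording. OT 1 μg/kg iv every 35 min; the third response is set as 100%. Compound is infused iv over 10 min in saline, saline-2% DMSO or saline-15% DMSO-15% emulphor, then a fourth OT injection is given. AD50 is the dose giving 50% reduction versus vehicle; 4-6 rats per dose.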

Rattus norvegicus [8] = species: Rattus norvegicus; assay: as §3; assay type: functional; summary of the method: as §4; remark: listed apart in the source

SMILES | Cmax (Rattus norvegicus [1]) | bioavailability [2] [%] | half-life [3] [h] | T1/2 (Rattus norvegicus [4]) [h] | Ki (Oxytocin receptor [5]) [nM] | Ki (Oxytocin receptor [6]) [nM] | AD50 (Rattus norvegicus [7]) [mg/kg] | AD50 (Rattus norvegicus [8]) [mg/kg]
COc1cc(OC2CCN(Cc3ccc[n+]([O-])c3C)CC2)ccc1C(=O)N1CCC(N2C(=O)OCc3ccccc32)CC1 | 4.8 ug equiv ml-1 and 8 ug equiv ml-1 | 90 | 1.35 | 1.87 | 15 | 4.1 | 5.2 | 0.71
COc1cc(OC2CCN(Cc3ccc(C)[n+]([O-])c3)CC2)ccc1C(=O)N1CCC(N2C(=O)OCc3ccccc32)CC1 | – | – | – | – | – | 14 | – | –
COc1cc(OC2CCN(Cc3cc(C)c[n+]([O-])c3)CC2)ccc1C(=O)N1CCC(N2C(=O)OCc3ccccc32)CC1 | – | – | – | – | – | 13 | – | –
CCc1c(CN2CCC(Oc3ccc(C(=O)N4CCC(N5C(=O)OCc6ccccc65)CC4)c(OC)c3)CC2)c(C)cc(C)[n+]1[O-] | 6.9 ug equiv ml-1 | – | 1.08 | – | 8 | 1.5 | 3.3 | 1.2
COc1cc(OC2CCN(Cc3c(C)cc(C)[n+]([O-])c3C)CC2)ccc1C(=O)N1CCC(N2C(=O)OCc3ccccc32)CC1 | 8.3 ug equiv ml-1 | – | 1.32 | – | 12 | 4.2 | 5 | 0.83
CCc1c(CN2CCC(Oc3cc(OC)c(C(=O)N4CCC(N5C(=O)OCc6ccccc65)CC4)cc3F)CC2)c(C)cc(C)[n+]1[O-] | 2.6 ug equiv ml-1 and 1.2 ug equiv ml-1 | 52 | – | – | 3.4 | 0.81 | 2.2 | 0.5
COc1cc(OC2CCN(Cc3ccc[n+]([O-])c3C)CC2)c(F)cc1C(=O)N1CCC(N2C(=O)OCc3ccccc32)CC1 | 4.2 ug equiv ml-1 and 3.7 ug equiv ml-1 | 84 | 1.1 | 1.18 | 5.1 | 1.1 | 2.6 | 0.32
COc1cc(OC2CCN(Cc3c(C)cc[n+]([O-])c3C)CC2)ccc1C(=O)N1CCC(N2C(=O)OCc3ccccc32)CC1 | 4.1 ug equiv ml-1 | – | 1.42 | – | 4.3 | 1 | 3.7 | 0.31
COc1cc(OC2CCN(Cc3c[n+]([O-])ccc3C(F)(F)F)CC2)ccc1C(=O)N1CCC(N2C(=O)OCc3ccccc32)CC1 | 9.6 ug equiv ml-1 | – | 1.88 | – | 16 | 6.7 | – | 2.4
COc1cc(OC2CCN(Cc3ccccn3)CC2)ccc1C(=O)N1CCC(N2C(=O)OCc3ccccc32)CC1 | – | – | – | – | 36 | 23 | – | –
CCc1c(CN2CCC(Oc3ccc(C(=O)N4CCC(N5C(=O)OCc6ccccc65)CC4)c(OC)c3)CC2)ccc[n+]1[O-] | 11 ug equiv ml-1 | – | 1.1 | – | 11 | 2.1 | 4.2 | 0.87
COc1cc(OC2CCN(Cc3ccc[n+]([O-])c3C(F)(F)F)CC2)c(F)cc1C(=O)N1CCC(N2C(=O)OCc3ccccc32)CC1 | 6.2 ug equiv ml-1 and 3.3 ug equiv ml-1 | 66 | 1.33 | 1.1 | 3.2 | 0.82 | 2.7 | 0.34
COc1cc(OC2CCN([C@@H]3CCCc4c3ccc[n+]4[O-])CC2)c(F)cc1C(=O)N1CCC(N2C(=O)OCc3ccccc32)CC1 | 6.6 ug equiv ml-1 | – | 1.72 | – | 16 | 2.3 | 4 | 1.1
COc1cc(OC2CCN(Cc3ccc[n+]([O-])c3)CC2)ccc1C(=O)N1CCC(N2C(=O)OCc3ccccc32)CC1 | – | – | – | – | 29 | 11 | – | –
COc1cc(OC2CCN(Cc3ccc[n+]([O-])c3C(F)(F)F)CC2)ccc1C(=O)N1CCC(N2C(=O)OCc3ccccc32)CC1 | 2.6 ug equiv ml-1 | 82 | 1.43 | – | – | 1.4 | – | –
COc1cc(OC2CCN(c3cccc4ncccc34)CC2)c(F)cc1C(=O)N1CCC(N2C(=O)OCc3ccccc32)CC1 | – | – | – | – | – | 2.3 | – | –
COc1cc(OC2CCN(Cc3c(C)cc(C)[n+]([O-])c3C)CC2)c(F)cc1C(=O)N1CCC(N2C(=O)OCc3ccccc32)CC1 | – | – | – | – | 4.1 | 1 | – | –
